Bioassay records as filed in PubChem.
A selection: hits, their analogues and other compounds. The true share with any hit is near 9.8%.
WT yeast gro inh: growth inhibition of WT yeast, mitochondrial fusion screen. mitochondrial fusion phenotypic screen, WT strain. inhibition, % at 10 µM. 190,000 tested, 2.1% active. AID 1362; in the data active = inhibition above about 58%; tested in S. cerevisiae
PMI act: activators of human phosphomannose isomerase; purified human PMI, coupled resazurin fluorescence, 20 min; active compounds read high; 1 = vehicle control, 0 substrate-free wells; activation factor at 20 µM; 190,000 tested, 0.005% active;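 active = activation factor of 2 or more at 20 µM, relative to plate controls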
Calpain2 inh: blocks pig calpain II enzyme activity. purified calpain II, fluorogenic peptide substrate, 30 min. inhibition, % at 16 µM. 220,000 tested, 0.37% active. AID 1236;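 active = inhibition above about 50%, limit read from the data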
Rad51 HR inh: blocks human Rad51 in homologous recombination; inhibition, % at 10 µM; 200,000 tested, 0.085% active; Q06609; hRad51 DNA strand exchange, fluorescence dequenching; AID 1385;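 active = inhibition above 40% at the single screening dose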;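 note: 0% = DMSO control wells and 100% = blanks with heterologous ssDNA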
Target sequence (Q06609 whole entry, looked up): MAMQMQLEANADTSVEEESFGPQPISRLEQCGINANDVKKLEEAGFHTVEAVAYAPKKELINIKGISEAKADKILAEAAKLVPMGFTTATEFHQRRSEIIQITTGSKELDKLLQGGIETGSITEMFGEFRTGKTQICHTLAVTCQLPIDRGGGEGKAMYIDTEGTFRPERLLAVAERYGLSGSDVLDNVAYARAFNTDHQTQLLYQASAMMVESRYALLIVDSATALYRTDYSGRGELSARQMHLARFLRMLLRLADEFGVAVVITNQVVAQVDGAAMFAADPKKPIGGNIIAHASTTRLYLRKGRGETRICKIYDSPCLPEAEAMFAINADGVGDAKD
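material = hRad51 filaments on single-stranded DNA | reagent = Donor/quencher-labelled 47-bp dsDNA substrate | compound = 10 µM final, single point | schedule = strand-exchange reaction 15 min at room temperature | measured by = fluorescein emission 520 nm, excitation 485 nm | read-out basis = % inhibition versus plate control and blank means | benchmarks = plate controls and plate blanks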
PMI act satM6P: increases human PMI activity with near-saturating mannose 6-phosphate. P34949. coupled PMI enzyme assay, resazurin fluorescence, 20 min; active compounds read high; 1 = untreated enzyme, 0 = substrate-free blank. activation factor at 20 µM. 190,000 tested, 0.34% active. AID 1216;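 active = activation factor of 2 or more at 20 µM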
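Test system: human phosphomannose isomerase with PGI, G6PDH, diaphorase coupling enzymes; Amount: PMI at 15 ng/mL final; Reagent: Mannose-6-phosphate 1.0 mM (near-saturating) plus 0.22 mM NADP+; Timing: 20 min, room temperature; Technique: resorufin fluorescence at Ex 544/Em 590 nm; Dosing: 20 µM single dose.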
Lmaj promast: reduces viability of Leishmania major promastigotes; resazurin fluorescence viability; AID 1063; 200,000 tested, 9% active; inhibition, % at 10 µM; in the data active = inhibition above about 50%;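 note: promastigotes grown with compound for 44 hours at 28 °C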
Numbers without * were called inactive; i = inactive; nt = not tested or not shown.

SMILES	WT yeast gro inh	PMI act	Calpain2 inh	Rad51 HR inh	PMI act satM6P	Lmaj promast
CCOc1ccc2c(c1)C(C)=CC(C)(C)N2S(=O)(=O)c1ccc(C)cc1	72.4*	0.9	28.4	-8.7	1	95.4*
CC1CCC2=NN(C(=O)c3ccco3)C(O)(C(F)(F)F)C2C1 (stereo not drawn)	-0.3	1	-10.2	4.0	1	1.0
CCc1nc2ccc(C(=O)O)cc2nc1CC	-9.6	0.9	13.3	-7.2	0.9	50.5*
C/C(CC(=O)Nc1ccc([N+](=O)[O-])cc1)=N/NC(=O)C1CC12CCC2 (stereo not drawn)	-4.4	0.9	-15.0	-8.6	0.9	3.7
O=[N+]([O-])c1cc(C(F)(F)F)cc([N+](=O)[O-])c1Sc1n[nH]c(C(F)(F)F)n1	nt	nt	23.4	5.3	nt	nt
Cc1ccc(CNC(=O)CNC(=S)N(Cc2ccccc2)Cc2ccccc2F)cc1	73.8*	0.8	47.5	4.5	0.9	16.0
CCOc1ccc(-c2nc3c(s2)CCc2onc(-c4ccc(OC)cc4)c2-3)cc1	nt	nt	nt	-3.1	nt	nt
CCN1/C(=C2/OC(=S)N(C)C2=O)Sc2ccccc21	9.5	0.9	-23.3	-8.6	0.9	3.3
O=C(c1ccco1)N1CCN(Cc2cn[nH]c2-c2cccc3ccccc23)CC1	nt	nt	-17.4	-0.7	nt	nt
O=S(=O)(Cc1ccccc1)C1CCCCC1O (stereo not drawn)	nt	nt	-7.1	29.6	nt	nt
N#Cc1c(-c2ccco2)c2c([nH]c1=S)CCCC2	0.9	1.3	11.5	-4.9	1.8	nt
C#Cc1ccc([C@@H]2C=C(C(=O)NC3CC3)O[C@H](OCCCCO)C2)cc1	nt	nt	-21.1	-0.3	nt	nt
CCOC(=O)/C(=C\c1ccccc1)C(=O)c1cc(C(C)=O)c(Nc2ccccc2)s1	29.9	0.8	-32.8	7.1	0.8	100.5*
Cc1ccc(N2C(=O)C3C4C=CC(CNC(=S)Nc5ccc(Cl)cc5)(O4)C3C2=O)cc1 (stereo not drawn)	13.8	1	19.3	8.6	1.2	82.9*
COC(=O)C1CSc2[nH]c(=O)sc2C1c1ccc(OC)c(OC)c1 (stereo not drawn)	76.9*	0.9	16.5	-2.1	0.8	0.8
CCC(C)C1C(C#N)=C(N)Oc2n[nH]c(C)c21 (stereo not drawn)	-4.3	1.1	-46.0	2.4	1	67.0*
O=C(/C=C/c1cn(CC(O)CN2CCCCCC2)c2ccccc12)c1cccs1 (stereo not drawn)	26.0	0.8	4.8	-21.1	0.8	100.3*
CCOC(=O)c1ccc(OS(=O)(=O)c2ccccc2)c(OC)c1	18.3	1.1	3.6	5.7	1.1	92.4*
COc1cc2c(cc1OC)C(C1C(=O)CC(C)CC1=O)N(C(=O)CCl)CC2 (stereo not drawn)	10.7	1.2	-46.7	-1.4	1.1	0.0
Cc1cc(C)c2nc(NNC(=O)c3ccc(S(=O)(=O)N4CC(C)CC(C)C4)cc3)sc2c1 (stereo not drawn)	10.8	1.1	-68.1	-3.9	1.7	98.8*
CCCc1cc(=O)[nH]c(SCC(=O)NN(c2ccccc2)c2ccccc2)n1	5.6	1	6.8	2.7	1	4.8
CCC1CCCCN1c1ccc([N+](=O)[O-])cc1/C=N/NC(=O)Cn1c2ccccc2c(=O)c2ccccc21 (stereo not drawn)	-6.0	1.1	-104.8	-13.5	1.1	51.0*
COC(=O)c1cccc(NC(=O)NC2CCCN2S(=O)(=O)c2ccc(Cl)cc2)c1 (stereo not drawn)	-14.6	0.9	2.6	8.6	0.9	76.0*
O=[N+]([O-])c1ccc2nnn(O)c2c1	6.0	1	25.1	nt	1	-7.0
Cc1cccc(-n2c(-c3cccc([N+](=O)[O-])c3)nc3nc4ccccc4nc32)c1	9.4	1.1	-59.7	-13.2	1.1	-5.4
SMILES	WT yeast gro inh	PMI act	Calpain2 inh	Rad51 HR inh	PMI act satM6P	Lmaj promast
Cc1ccc(S(=O)(=O)N2CCC(C(=O)NCc3ccccc3Cl)CC2)cc1	17.5	1.1	-3.9	0.3	1.1	73.2*
O=[N+]([O-])c1cc(Br)c(O)c(C=Nc2ccc(N3CCOCC3)cc2)c1	-27.3	0.9	-0.8	-10.3	0.6	3.1
O=C(NCC1CCCO1)C(c1ccc(F)cc1)N(Cc1ccc2c(c1)OCO2)C(=O)c1ccc(CN2CCOCC2)o1 (stereo not drawn)	-0.3	1	-3.8	11.7	1.1	-1.8
CCC(c1nnnn1CS(=O)(=O)c1ccc(C)cc1)N1CCN(c2nc3ccccc3s2)CC1 (stereo not drawn)	35.6	0.9	-76.2	-1.2	0.9	98.3*
CCCC(=O)N1CCN(c2ccc(NC(=O)c3ccc([N+](=O)[O-])o3)cc2Cl)CC1	85.6*	1.1	30.8	nt	1	100.7*
O=C(NC(=S)Nc1ccccc1O)c1ccccc1Cl	12.3	1	10.6	9.5	0.9	13.1
CC1(C)CC(=O)C(N=Nc2cc3c(cc2[N+](=O)[O-])OCCO3)=C(O)C1	17.1	1.1	-0.5	-16.1	0.9	-8.0
Brc1cccc(-c2nnc3sc(CN4CCCCC4)cn23)c1	8.3	0.9	-6.7	5.9	1	5.1
O=C(CNC(=O)c1ccccc1)N/N=C/c1cccs1	-3.0	1	-1.6	-32.3	1	8.6
COc1ccccc1NS(=O)(=O)c1cc(NC(=O)CC(C)(C)C)ccc1N1CCOCC1	8.5	1	30.1	-32.4	0.9	98.3*
N=C1SC(CC(=O)Nc2ccccc2[N+](=O)[O-])C(=O)N1c1ccccc1 (stereo not drawn)	nt	nt	11.3	21.4	nt	nt
Cc1cc2oc(=O)cc(CN3CCN(C/C=C/c4ccccc4)CC3)c2cc1O	9.3	0.9	-12.5	-7.6	0.9	100.1*
Cc1nn(C(C)C)c(C)c1CN1CCN(Cc2ccsc2)C(CCO)C1 (stereo not drawn)	1.6	1	7.3	-2.7	1.1	-0.3
CN(C)c1ccc(C(=O)Nc2nc3c(s2)CCCC3)cc1	21.8	0.9	0.6	1.3	0.9	98.3*
c1ccc(-c2noc(CN3CCCC(OCc4ccccn4)C3)n2)cc1 (stereo not drawn)	5.5	0.9	-29.6	4.6	1	-6.5
CCCCCCCC[n+]1cccc(C(=O)N(CC)CC)c1	7.7	1	6.6	-3.6	1	60.8*
COc1ccc(/C=C/C(=O)NC(=S)NNC(=O)Cc2cccs2)cc1OC	6.1	1.1	-54.6	-20.8	1.1	98.6*
C=CCn1c(O)c(N=NC(=S)Nc2cccc(C)c2)c2ccccc21	14.6	1.1	3.2	nt	1.1	98.7*
O=C(CSc1nc2cc(Cl)ccc2s1)NCc1ccc2c(c1)OCO2	-6.3	0.8	30.6	1.8	1	75.7*
O=C(O)CCn1c(SCc2cccc3ccccc23)nc2ccccc21	11.2	0.9	-36.1	-13.2	1	4.7
COc1cccc(NC(=O)CC2S/C(=N\S(=O)(=O)c3ccccc3)N(c3ccccc3)C2=O)c1 (stereo not drawn)	9.5	0.9	-9.8	6.5	0.9	61.4*
COC1CCN(Cc2cn(Cc3ccccc3)nc2-c2cc3ccccc3o2)CC1	23.4	1	23.0	4.7	1	50.5*
O=c1cc(O)c2ccccc2n1Cc1ccccc1	6.8	0.8	-27.2	15.9	0.8	-7.6
